The source of these data is ChEMBL document CHEMBL3616436, “Synthesis, cytotoxicity and antimicrobial activity of thiourea derivatives incorporating 3-(trifluoromethyl)phenyl moiety” (Eur J Med Chem, 2015).

In brackets after ≈: the same amount, converted by molar mass.

In this experiment the test system is Mycobacterium tuberculosis. Nature of the experiment: Antimycobacterial activity against p-aminosalicylic acid/isonicotinic acid hydrazide/etambutol/rifampicin-resistant Mycobacterium tuberculosis Spec. 210. Format: functional. The gist of the method:
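Classical test-tube successive-dilution method in Youmans' modification of Proskauer and Beck liquid medium with 10% bovine serum. Inoculum came from 14-day cultures. DMSO stock was 10 mg/mL, diluted geometrically in medium. Tubes were incubated at 37 °C. Concentrations tested were 3.1, 6.2, 12.5, 25, 50 and 100 µg/ml. MIC is the minimum concentration inhibiting growth relative to compound-free tubes.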
The term MIC denotes the lowest concentration found to suppress growth. High values mean weaker potency, low ones greater potency. `Fc1cccc(NC(=S)Nc2cccc(C(F)(F)F)c2)c1` had an MIC of 25 µg/mL (≈ 79.5 µM). The same measure for `FC(F)(F)c1cccc(NC(S)=NCc2ccccc2)c1`: 25 µg/mL (≈ 80.6 µM); for `FC(F)(F)c1cccc(NC(=S)Nc2cccc(Cl)c2)c1`: 100 µg/mL (≈ 302 µM); for `FC(F)(F)c1cccc(NC(=S)NC2CCCCC2)c1`: > 100 µg/mL. The figure for `FC(F)(F)c1cccc(NC(=S)Nc2cccc(Br)c2)c1` is 100 µg/mL (≈ 267 µM); for `Fc1ccc(NC(=S)Nc2cccc(C(F)(F)F)c2)cc1Cl` it is 50 µg/mL (≈ 143 µM); for `C=C(C)CNC(=S)Nc1cccc(C(F)(F)F)c1` it is > 100 µg/mL. Consider `CSCCCNC(=S)Nc1cccc(C(F)(F)F)c1`, for which it took 50 µg/mL (≈ 162 µM) to inhibit growth (MIC). On to `CCOC(=O)c1ccc(NC(=S)Nc2cccc(C(F)(F)F)c2)cc1`, for which the MIC was > 100 µg/mL.

Consider `FC(F)(F)c1cccc(NC(=S)Nc2ccccc2)c1`, for which the minimum inhibitory concentration (MIC) is 50 µg/mL (≈ 169 µM).

For `FC(F)(F)c1cccc(NC(=S)NCc2ccco2)c1`, the MIC is > 100 µg/mL. The same measure for `COC(=O)c1ccccc1NC(=S)Nc1cccc(C(F)(F)F)c1`: > 100 µg/mL. The same measure for `O=C(NC(=S)Nc1cccc(C(F)(F)F)c1)c1ccccc1`: > 100 µg/mL; for `FC(F)(F)c1cccc(NC(S)=Nc2ccc(Cl)c(Cl)c2)c1`: 50 µg/mL (≈ 137 µM). In the case of `CCCCc1ccc(NC(=S)Nc2cccc(C(F)(F)F)c2)c(C)c1`, inhibition of growth (MIC) required 50 µg/mL (≈ 136 µM).

Regarding `FC(F)(F)c1cccc(NC(=S)Nc2ccc(Cl)cc2)c1`, the MIC was > 100 µg/mL. As to `CCNC(=S)Nc1cccc(C(F)(F)F)c1`, the MIC was > 100 µg/mL.

`Cc1ccc(NC(=S)Nc2cccc(C(F)(F)F)c2)cc1Cl`: the MIC is > 100 µg/mL.

As to `FC(F)(F)c1cccc(NC(=S)NCCc2ccccc2)c1`, the minimal inhibitory concentration (MIC) was determined as 50 µg/mL (≈ 154 µM). The figure for `Fc1ccc(NC(=S)Nc2cccc(C(F)(F)F)c2)cc1` is 25 µg/mL (≈ 79.5 µM); for `COc1cccc(NC(=S)Nc2cccc(C(F)(F)F)c2)c1` it is > 100 µg/mL; for `O=[N+]([O-])c1ccc(NC(=S)Nc2cccc(C(F)(F)F)c2)cc1` it is 50 µg/mL (≈ 146 µM). On to `NNC(=O)c1ccncc1` [ISONIAZID], for which the MIC was 6.25 µg/mL (≈ 45.6 µM). The figure for `N#Cc1ccc(NC(=S)Nc2cccc(C(F)(F)F)c2)cc1` is > 100 µg/mL; for `Fc1ccccc1NC(=S)Nc1cccc(C(F)(F)F)c1` it is 100 µg/mL (≈ 318 µM).
